Screening results (PubChem)
Shown is part of a subset that was picked to be rich in hits.
HCT116 PTEN-null = growth suppression of PTEN-null HCT116, primary screen, cell-based, CellTiter-Glo; HCT116 PTEN-null viability, 60 h; hits give low values; viability, % at 10 µM; actives 1.2% (n = 140,000); AID 827, 2007;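 active means viability at or below a set limit, 4 SD under the median of all tested compounds, cut at about 3.7% in these data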;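 further: PTEN knockout HCT116 line with beta catenin targeted HCT116 as companion control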
H69AR inhibit = proliferation blockers of H69AR lung cancer cells, primary screen, cell-based, human, 86K library; AID 598, 2007; H69AR lung tumor viability, ATP luminescence, 72 h; hits give low values; viability, % at 10 µM; actives 6% (n = 85,000);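 active means viability at or below 40%; inactive means viability above 40%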;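 further: multidrug resistant small cell line overexpressing MRP-1 efflux transporter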
Fibroblast inh = antiproliferative effect on LL 47 fibroblasts – human, LL 47 cells, CellTiter-Glo luminescence, primary screen | LL 47 human lung fibroblast viability, ATP luminescence; hits give low values | viability, % at 10 µM | actives 1.1% (n = 85,000) | AID 719, 2007;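 active means viability at or below 50% in the single dose screen; inactive means viability above 50%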;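 further: compound exposure lasted 72 h before the ATP readout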
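Material: human LL 47 lung fibroblast cells; quantity: 1,150 cells/well; medium: IMEM plus 15% FBS; doses: 0.1% DMSO in all compound wells; timing: overnight attachment after seeding, then 72 h compound exposure at 37 °C; detection: CellTiter-Glo luminescence; measure: % viability of median cell-only signal; controls: cell-only wells, no compound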
Phagocytosis inh = inhibitors of macrophage phagocytosis, primary screen, imaging, J774A.1 cells, IgG beads; J774A.1 macrophage IgG-bead phagocytosis; inhibition, % at 5 µM; actives 0.07% (n = 110,000); AID 1029, 2008;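 active means inhibition above the mean of the plate negative controls plus 5 SD, cut at about 13% in these data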;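 further: phagocytic index as fraction of beads internalized from green versus red external bead signal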
HUVEC prolif 384 = inhibitors of HUVEC proliferation, primary screen, cell-based, 384-well; viability, % at 10 µM (by protocol); CellTiter-Glo luminescence, 72 h; hits give low values; actives 1.1% (n = 86,000);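 active means viability at or below 30%; inactive means viability above 30%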
bCat KO growth = primary screen for growth suppressors in beta-catenin knockout HCT116 cells (colon tumor, human). HCT116 beta-catenin knockout viability, CellTiter-Glo, 60 h; hits give low values. viability, % at 10 µM. actives 1.5% (n = 140,000);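 active means viability at or under a set limit, the compound median less 4 SD, cut at about 6% in these data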
Hits are given with their value; i = inactive; nt = not tested or not shown.

SMILES | HCT116 PTEN-null | H69AR inhibit | Fibroblast inh | Phagocytosis inh | HUVEC prolif 384 | bCat KO growth
O=C(/C=C/c1ccccc1)c1ccccn1 | i | nt | nt | nt | nt | 5.7
Cc1cc(C)c(NC(=O)CSc2nc3ccc(NC(=O)CSc4nnnn4-c4ccccc4)cc3s2)c(C)c1 | i | nt | nt | nt | nt | i
Cn1cc(/C=N/n2cnc3sc4c(c3c2=O)CCCC4)c2ccccc21 | i | 26 | i | nt | i | i
CC(C)Sc1nc2c(c(=O)n1C)SC(C)C2 (centres undefined) | i | i | i | i | i | i
CCOC(=O)CSc1nc2ccccc2c(=O)n1CCC(=O)NCCc1ccc(OC)c(OC)c1 | 3.2 | i | i | i | i | 3.2
COc1ccc(C(=O)N(Cc2ccccc2)Cc2cc3cc4c(cc3[nH]c2=O)OCCO4)cc1 | i | 18 | 42 | nt | 28 | i
Cc1ccn2c(-c3n[nH]c(=S)n3C)c(C)nc2c1 | i | nt | nt | i | nt | i
COc1ccc2cc(CN(Cc3ccco3)Cc3nnnn3C3CCCCC3)c(=O)[nH]c2c1 | i | i | i | i | i | i
CCOCCCNCc1ccc(OC)c(OC)c1 | i | i | i | i | i | i
O=C(Cc1n[nH]c(=O)c2ccccc12)OCC(=O)c1ccc2c(c1)OCCO2 | i | 24 | i | i | i | i
Cc1nc2ccccn2c(=O)c1CCN1CCC(C(=O)c2ccc(F)cc2)CC1 | i | i | i | nt | i | i
O=c1c(Cl)c(Cl)cnn1-c1ccccc1 | 0.9 | nt | nt | i | nt | 0.9
COc1cccc(NC(=O)c2ccc(-n3cccn3)nc2)c1 | i | nt | nt | nt | nt | i
CC(C)N1CCc2c(sc(NC(=S)NC(=O)c3ccccc3)c2C#N)C1 | i | nt | nt | i | nt | i
O=C(c1ccco1)n1nc(-c2ccc(Cl)cc2)nc1NCc1ccco1 | i | 36.4 | i | i | i | i
COC(=O)c1ccc(-c2ccco2)n1Cc1nc(-c2ccc(OC)c(OC)c2)oc1C | i | 36 | i | i | i | i
COc1ccc(NC(=O)N(CCO)Cc2cc3c(C)cc(C)cc3[nH]c2=O)cc1 | i | i | i | i | i | i
CN(C)CCNc1ncnc2c1cnn2-c1ccc(Cl)cc1 | i | i | i | i | i | i
Cc1cc(OCc2nc(-c3ccc(NC(=O)c4cccnc4)cc3)no2)ccc1Cl | i | nt | nt | nt | nt | i
COc1cc(CNCCc2c[nH]c3ccccc23)ccc1OCc1ccccc1F | 1.6 | nt | nt | i | nt | 1.4
CCCc1nc2ccccc2c(C(=O)OCC(=O)Nc2cccc(S(=O)(=O)N3CCOCC3)c2)c1CC | nt | 34.8 | i | nt | i | i
O=C(Cc1cccs1)N/N=C/C(Br)=C/c1ccccc1 | i | nt | nt | nt | nt | i
CC(C)COC(=O)C1C(=O)CC(C)(O)C(C(=O)OCC(C)C)C1c1cccnc1 (centres undefined) | i | 29 | i | i | i | i
O=c1c2ccccc2nnn1CSc1nnc(COc2ccc(Cl)cc2)n1Cc1ccco1 | i | i | i | nt | i | i
CCCCn1c(NC(=O)c2ccccc2)nc2ccccc21 | i | 14 | 48 | nt | i | i
SMILES | HCT116 PTEN-null | H69AR inhibit | Fibroblast inh | Phagocytosis inh | HUVEC prolif 384 | bCat KO growth
Cc1cc(C)nc(Nc2n[nH]c(COc3ccccc3)n2)n1 | i | i | i | i | i | i
CC(=O)Nc1ccc(/C(C)=N/NC(=O)C2CC2c2ccccc2)cc1 (centres undefined) | i | nt | nt | i | nt | i
COC(=O)c1ccc(C(=O)OC)c(NC(=O)CSc2cccc[n+]2[O-])c1 | i | 2.2 | i | i | i | i
COc1ccc(Cn2c(-c3ccc(OC)cc3)nc3ccccc32)cc1 | i | i | i | nt | i | i
c1ccc(-n2ncc3c(NCC4CCCO4)ncnc32)cc1 (centres undefined) | i | i | i | nt | i | i
CCOC(=O)C1=C(N)n2c(s/c(=C/c3ccco3)c2=O)=C(C(=O)OC)C1c1ccco1 (centres undefined) | 2.4 | 4.8 | i | i | 13 | 2.2
Cc1ccc(C(=O)NC(=S)Nc2ccc(NC(=O)c3cccs3)cc2)cc1[N+](=O)[O-] | i | nt | nt | i | nt | i
C=CCNC(=O)c1ccccc1NC(=O)c1ccccc1C | 1.0 | i | i | nt | i | 0.8
